Data as given in ChEMBL document CHEMBL1177711, “Novel quinolizidinyl derivatives as antiarrhythmic agents: 2. Further investigation” (J Med Chem, 2010).
Calls of active or inactive are those of the source.

What was measured:
Aorta [1] = experiment: Vasorelaxant activity in potassium depolarized guinea pig aortic strip assessed as inhibition of calcium-induced contraction at 50 uM; assay type: functional; conditions: Cavia porcellus
[2] = Cardioprotective effect in Langendorff perfused guinea pig spontaneously beating […] assessed as atrioventicular conduction time at 0.001 uM (RVb = 50 to 55 +/- 1 to 4 ms); assay type: functional; conditions: Cavia porcellus
In short: (§1)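 Whole guinea pig hearts were Langendorff-perfused and their ECG recorded at graded concentrations. Intervals read were PR (atrioventricular conduction time), QT (ventricular action potential duration) and QRS (intraventricular conduction time).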

[3] = Cardioprotective effect in Langendorff perfused guinea pig spontaneously beating […] assessed as intraventicular conduction time at 1 uM (RVb = 19 to 24 +/- 1 to 2 ms); assay type: functional; conditions: Cavia porcellus; in short: as §1
[4] = Cardioprotective effect in Langendorff perfused guinea pig spontaneously beating […] assessed as atrioventicular conduction time at 0.01 uM (RVb = 50 to 55 +/- 1 to 4 ms); assay type: functional; conditions: Cavia porcellus; in short: as §1
[5] = Cardioprotective effect in Langendorff perfused guinea pig spontaneously beating […] assessed as intraventicular conduction time at 0.001 uM (RVb = 19 to 24 +/- 1 to 2 ms); assay type: functional; conditions: Cavia porcellus; in short: as §1
[6] = Cardioprotective effect in Langendorff perfused guinea pig spontaneously beating […] assessed as atrioventicular conduction time at 1 uM (RVb = 50 to 55 +/- 1 to 4 ms); assay type: functional; conditions: Cavia porcellus; in short: as §1
[7] = Cardioprotective effect in Langendorff perfused guinea pig spontaneously beating […] assessed as intraventicular conduction time at 10 uM (RVb = 19 to 24 +/- 1 to 2 ms); assay type: functional; conditions: Cavia porcellus; in short: as §1
[8] = Cardioprotective effect in Langendorff perfused guinea pig spontaneously beating […] assessed as atrioventicular conduction time at 10 uM (RVb = 50 to 55 +/- 1 to 4 ms); assay type: functional; conditions: Cavia porcellus; in short: as §1
[9] = Cardioprotective effect in Langendorff perfused guinea pig spontaneously beating […] assessed as intraventicular conduction time at 0.1 uM (RVb = 19 to 24 +/- 1 to 2 ms); assay type: functional; conditions: Cavia porcellus; in short: as §1
[10] = Cardioprotective effect in Langendorff perfused guinea pig spontaneously beating […] assessed as atrioventicular conduction time at 0.1 uM (RVb = 50 to 55 +/- 1 to 4 ms); assay type: functional; conditions: Cavia porcellus; in short: as §1
[11] = Cardioprotective effect in Langendorff perfused guinea pig spontaneously beating […] assessed as intraventicular conduction time at 0.01 uM (RVb = 19 to 24 +/- 1 to 2 ms); assay type: functional; conditions: Cavia porcellus; in short: as §1
[12] = Negative chronotropic activity against potassium-induced contraction in guinea pig left atrium assessed as decrease atrial rate at 0.5 uM relative to control; assay type: functional, Cavia porcellus, Cardiac atrium; design: scale not given: the % may be the effect or the level left
Heart [13] = experiment: Cardioprotective effect in Langendorff perfused guinea pig spontaneously beating […] assessed as heart rat at 10 uM (RVb = 175 to 190 +/- 5 to 11 bpm); assay type: functional, Cavia porcellus
[14] = Antiarrhythmic activity in sinusoidal alternating current-induced guinea pig left atrium assessed as increase in current strength at which extra beats occur at 10 uM measured every 30 mins; assay type: functional, Cavia porcellus, Cardiac atrium
In short: (§2)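 Isolated guinea pig left atria, electrically driven at 1 Hz, were exposed to sinusoidal alternating current to induce arrhythmia. The read-out was the rise in the ac-arrhythmia threshold over concentrations up to 100 μM.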

[15] = Cardioprotective effect in Langendorff perfused guinea pig spontaneously beating […] assessed as duration of ventricular action potential at 0.001 uM (RVb = 140 to 161 +/- 2 to 8 ms); assay type: functional, Cavia porcellus, Cardiac ventricle; in short: as §1
[16] = Cardioprotective effect in Langendorff perfused guinea pig spontaneously beating […] assessed as duration of ventricular action potential at 10 uM (RVb = 140 to 161 +/- 2 to 8 ms); assay type: functional, Cavia porcellus, Cardiac ventricle; in short: as §1
[17] = Negative inotropic activity against potassium-induced contraction in guinea pig left atrium assessed as decrease in developed tension at 10 uM relative to control; assay type: functional, Cavia porcellus, Cardiac atrium; design: scale not given: the % may be the effect or the level left
Heart [18] = experiment: Cardioprotective effect in Langendorff perfused guinea pig spontaneously beating […] assessed as heart rat at 0.1 uM (RVb = 175 to 190 +/- 5 to 11 bpm); assay type: functional, Cavia porcellus
[19] = Cardioprotective effect in Langendorff perfused guinea pig spontaneously beating […] assessed as duration of ventricular action potential at 0.1 uM (RVb = 140 to 161 +/- 2 to 8 ms); assay type: functional, Cavia porcellus, Cardiac ventricle; in short: as §1
[20] = Cardioprotective effect in Langendorff perfused guinea pig spontaneously beating […] assessed as duration of ventricular action potential at 0.01 uM (RVb = 140 to 161 +/- 2 to 8 ms); assay type: functional, Cavia porcellus, Cardiac ventricle; in short: as §1
Aorta [21] = experiment: Vasorelaxant activity in potassium depolarized guinea pig aortic strip assessed as inhibition of calcium-induced contraction at 100 uM; assay type: functional; conditions: Cavia porcellus
[22] = Negative chronotropic activity against potassium-induced contraction in guinea pig left atrium assessed as decrease atrial rate at 10 uM relative to control; assay type: functional, Cavia porcellus, Cardiac atrium; design: scale not given: the % may be the effect or the level left
[23] = Negative chronotropic activity against potassium-induced contraction in guinea pig left atrium assessed as decrease atrial rate; assay type: functional, tissue-based; conditions: Cavia porcellus, Cardiac atrium
[24] = Cardioprotective effect in Langendorff perfused guinea pig spontaneously beating […] assessed as duration of ventricular action potential at 1 uM (RVb = 140 to 161 +/- 2 to 8 ms); assay type: functional, Cavia porcellus, Cardiac ventricle; in short: as §1
Heart [25] = experiment: Cardioprotective effect in Langendorff perfused guinea pig spontaneously beating […] assessed as heart rat at 1 uM (RVb = 175 to 190 +/- 5 to 11 bpm); assay type: functional, Cavia porcellus
Heart [26] = experiment: Cardioprotective effect in Langendorff perfused guinea pig spontaneously beating […] assessed as heart rat at 0.001 uM (RVb = 175 to 190 +/- 5 to 11 bpm); assay type: functional, Cavia porcellus
[27] = Antiarrhythmic activity in sinusoidal alternating current-induced guinea pig left atrium assessed as increase in current strength at which extra beats occur measured every 30 mins; assay type: functional, tissue-based; conditions: Cavia porcellus, Cardiac atrium, 0.5 h; in short: as §2
Heart [28] = experiment: Cardioprotective effect in Langendorff perfused guinea pig spontaneously beating […] assessed as heart rat at 0.01 uM (RVb = 175 to 190 +/- 5 to 11 bpm); assay type: functional, Cavia porcellus
[29] = Negative inotropic activity against potassium-induced contraction in guinea pig left atrium assessed as decrease in developed tension; assay type: functional, tissue-based; conditions: Cavia porcellus, Cardiac atrium
Aorta [30] = experiment: Negative inotropic activity in potassium depolarized guinea pig aortic strip assessed as inhibition of calcium-induced contraction at 1 uM; assay type: functional, tissue-based; conditions: Cavia porcellus
[31] = Negative inotropic activity against potassium-induced contraction in guinea pig left atrium assessed as decrease in developed tension at 5 uM relative to control; assay type: functional, Cavia porcellus, Cardiac atrium; design: scale not given: the % may be the effect or the level left
[32] = Negative chronotropic activity against potassium-induced contraction in guinea pig left atrium assessed as decrease atrial rate at 100 uM relative to control; assay type: functional, Cavia porcellus, Cardiac atrium; design: scale not given: the % may be the effect or the level left
Cavia porcellus = species: Cavia porcellus; experiment: Negative inotropic activity in guinea pig longitudinal smooth muscle assessed as inhibition of calcium-induced contraction at 1 uM; assay type: functional
[33] = Negative inotropic activity against potassium-induced contraction in guinea pig left atrium assessed as decrease in developed tension at 0.1 uM relative to control; assay type: functional, Cavia porcellus, Cardiac atrium; design: scale not given: the % may be the effect or the level left
[34] = Antiarrhythmic activity in sinusoidal alternating current-induced guinea pig left atrium assessed as increase in current strength at which extra beats occur at 50 uM measured every 30 mins; assay type: functional, Cavia porcellus, Cardiac atrium; in short: as §2
[35] = Negative chronotropic activity against potassium-induced contraction in guinea pig left atrium assessed as decrease atrial rate at 50 uM relative to control; assay type: functional, Cavia porcellus, Cardiac atrium; design: scale not given: the % may be the effect or the level left

SMILES | AV conduction time [2] [ms] | intraventricular conduction time [3] [ms] | AV conduction time [4] [ms] | intraventricular conduction time [5] [ms] | AV conduction time [6] [ms] | intraventricular conduction time [7] [ms] | AV conduction time [8] [ms] | intraventricular conduction time [9] [ms] | AV conduction time [10] [ms] | intraventricular conduction time [11] [ms] | Activity (Heart [13]) [bpm] | Activity [15] [ms] | Activity [16] [ms] | Activity (Heart [18]) [bpm] | Activity [19] [ms] | Activity [20] [ms] | inhibition at 100 µM (Aorta [21]) [%] | Activity [24] [ms] | Activity (Heart [25]) [bpm] | Activity (Heart [26]) [bpm] | also measured
CCN(CC)CC(=O)Nc1c(C)cccc1C [LIDOCAINE] |  |  |  |  |  |  |  |  |  |  |  |  |  |  |  |  |  |  |  |  | inhibition at 50 µM (Aorta [1]): 14%
C=C[C@H]1CN2CC[C@H]1C[C@@H]2[C@@H](O)c1ccnc2ccc(OC)cc12 [QUINIDINE] | 53 | 35 | 54 | 25 | 60 | 39 | 70 | 31 | 57 | 27 |  |  |  |  |  |  |  |  |  |  | inhibition at 50 µM (Aorta [1]): 30%
Cc1cc(C(=O)c2ccccc2)cc(C)c1NC(=O)C[C@@H]1CCCN2CCCC[C@H]12 |  |  |  |  |  |  |  |  |  |  |  |  |  |  |  |  |  |  |  |  | Activity [12]: 70%
Cc1cccc(C)c1NCCSC[C@@H]1CCCN2CCCC[C@H]12 | 55 | 25 | 55 | 23 | 57 | 26 | 60 | 24 | 55 | 23 | 142 | 160 | 175 | 179 | 168 | 162 | 34 | 170 | 158 | 186 | Activity [14]: 129%; Activity [17]: 37%; Activity [22]: 62%; EC50 [23]: 8.42 µM; EC50 [27]: 0.31 µM; Activity (Heart [28]): 185 bpm
COc1cc(NC(C)=O)c(Cl)cc1C(=O)NC[C@@H]1CCCN2CCCC[C@H]12 | 52 | 22 | 54 | 20 | 56 | 22 | 56 | 21 | 53 | 20 | 165 | 139 | 155 | 168 | 150 | 141 | 4 | 152 | 167 | 172 | Activity [14]: 84%; EC50 [29]: 0.018 µM; inhibition (Aorta [30]): inactive; Activity [31]: 93%; Activity [32]: 6%; EC50 [27]: 0.24 µM; inhibition (Cavia porcellus): inactive; Activity (Heart [28]): 170 bpm
CCCCc1oc2ccccc2c1C(=O)c1cc(I)c(OCCN(CC)CC)c(I)c1 | 54 | 22 | 55 | 20 | 56 | 24 | 58 | 21 | 55 | 20 |  |  |  |  |  |  |  |  |  |  | 
Cc1cccc(C)c1NC(=O)CSC[C@@H]1CCCN2CCCC[C@H]12 [LUPINYLTHIOACETYLANILIDE] | 52 | 24 | 51 | 22 | 55 | 23 | 60 | 24 | 53 | 22 | 156 | 150 | 168 | 171 | 157 | 155 |  | 164 | 166 | 181 | Activity [33]: 48%; Activity [34]: 67%; Activity [32]: 30%; EC50 [27]: 0.59 µM; Activity (Heart [28]): 175 bpm
CC(=O)Nc1ccc(C(=O)NC[C@@H]2CCCN3CCCC[C@H]23)cc1 |  |  |  |  |  |  |  |  |  |  |  |  |  |  |  |  |  |  |  |  | EC50 [29]: 0.056 µM; Activity [12]: 14%
O=C(C[C@@H]1CCCN2CCCC[C@H]12)Nc1c(Cl)cccc1Cl |  |  |  |  |  |  |  |  |  |  |  |  |  |  |  |  | 6 |  |  |  | EC50 [29]: 0.1 µM; Activity [34]: 32%; Activity [35]: 15%
